Source: ChEMBL document CHEMBL2086393, “Haloenol pyranones and morpholinones as antineoplastic agents of prostate cancer” (Bioorg Med Chem Lett, 2012)
Activity calls are given as the source filed them. The calls are words filed in the database; no cut-off is given here.

How the values were obtained:
LNCaP [1] = test: Antineoplastic activity against human LNCAP cells after 72 hrs by MTT assay; assay type: functional, cell-based
Summary of the method: (§1)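 LNCaP and PC-3 human prostate cancer cells were exposed to compound for 24, 48 or 72 h, and growth was read as the change in MTT staining. IC50 was calculated from 3–5 experiments, each run in duplicate on separate cell passages.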

LNCaP [2] = test: Cytotoxicity against human LNCAP cells assessed as change in cell shape at 5 uM after 72 hrs by phase-contrast microscopic analysis; assay type: functional, cell-based
Summary of the method: (§2)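 LNCaP cells were treated at 5 μM for 72 h. Cells were inspected by eye under phase-contrast microscopy for changes in shape and differentiation, death, and signs of apoptosis or necrosis, compared with a DMSO vehicle control.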

PC-3 [3] = test: Antineoplastic activity against human PC3 cells after 48 hrs by MTT assay; assay type: functional, cell-based; settings: PC-3, 48 h; summary of the method: as §1
LNCaP [4] = test: Cytotoxicity against human LNCAP cells assessed as cell death at 5 uM after 72 hrs by phase-contrast microscopic analysis; assay type: functional, cell-based; summary of the method: as §2
PC-3 [5] = test: Antineoplastic activity against human PC3 cells after 72 hrs by MTT assay; assay type: functional, cell-based; settings: PC-3, 72 h; summary of the method: as §1
LNCaP [6] = test: Cytotoxicity against human LNCAP cells assessed as change in cell differentiation at 5 uM after 72 hrs by phase-contrast microscopic analysis; assay type: functional, cell-based; summary of the method: as §2
LNCaP [7] = test: Cell cycle arrest in human LNCAP cells assessed as decrease in S phase cells at 10 uM after 24 hrs by PI-based flow cytometric analysis relative to control; assay type: functional
Summary of the method: (§3)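 LNCaP cells were treated for 24 h at 5 or 10 μM. Cells were stained with propidium iodide and analysed by flow cytometry for the percentages in G1, S and G2/M phases, compared with control.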

Rattus norvegicus [8] = species on record: Rattus norvegicus; test: Inhibition of iPLA2beta in rat kidney cytosol using arachidonoyl thio-phosphatidylcholine as substrate after 0.5 hrs by spectrophotometry; assay type: tissue-based
Summary of the method: (§4)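 Cytosolic fractions were preincubated with compound at 0–100 μM for 0.5 h. Arachidonoyl thiophosphatidylcholine, a hydrolysable thioester probe of PLA2 activity, was then added to follow enzyme activity.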

LNCaP [9] = test: Cell cycle arrest in human LNCAP cells assessed as decrease in S phase cells at 5 uM after 24 hrs by PI-based flow cytometric analysis relative to control; assay type: functional; summary of the method: as §3
LNCaP [10] = test: Antineoplastic activity against human LNCAP cells after 24 hrs by MTT assay; assay type: functional, cell-based; summary of the method: as §1
LNCaP [11] = test: Cell cycle arrest in human LNCAP cells assessed as decrease in G2/M phase cells at 5 uM after 24 hrs by PI-based flow cytometric analysis relative to control; assay type: functional; summary of the method: as §3
PC-3 [12] = test: Antineoplastic activity against human PC3 cells after 24 hrs by MTT assay; assay type: functional, cell-based; settings: PC-3, 24 h; summary of the method: as §1
LNCaP [13] = test: Cell cycle arrest in human LNCAP cells assessed as increase in G1 phase cells at 10 uM after 24 hrs by PI-based flow cytometric analysis relative to control; assay type: functional; summary of the method: as §3
LNCaP [14] = test: Antineoplastic activity against human LNCAP cells after 48 hrs by MTT assay; assay type: functional, cell-based; summary of the method: as §1
LNCaP [15] = test: Cell cycle arrest in human LNCAP cells assessed as increase in G1 phase cells at 5 uM after 24 hrs by PI-based flow cytometric analysis relative to control; assay type: functional; summary of the method: as §3
LNCaP [16] = test: Antineoplastic activity against human LNCAP cells at 5 to 13 uM by MTT assay; assay type: functional, cell-based; settings: TDE = time-dependent effect; summary of the method: as §1
PC-3 [17] = test: Antineoplastic activity against human PC3 cells at 14 to 34 uM by MTT assay; assay type: functional, cell-based; settings: TDE = time-dependent effect; summary of the method: as §1
LNCaP [18] = test: Induction of apoptosis in human LNCAP cells at 5 uM after 72 hrs by phase-contrast microscopic analysis; assay type: functional, cell-based; summary of the method: as §2
LNCaP [19] = test: Induction of necrosis in human LNCAP cells at 5 uM after 72 hrs by phase-contrast microscopic analysis; assay type: functional, cell-based; summary of the method: as §2
Rattus norvegicus [20] = species on record: Rattus norvegicus; test: Inhibition of iPLA2beta in rat kidney cytosol using arachidonoyl thio-phosphatidylcholine as substrate up to 100 uM after 0.5 hrs by spectrophotometry; assay type: tissue-based; summary of the method: as §4

Compound	IC50 (LNCaP [1]) [µM]	IC50 (PC-3 [3]) [µM]	IC50 (PC-3 [5]) [µM]	IC50 (LNCaP [10]) [µM]	IC50 (PC-3 [12]) [µM]	IC50 (LNCaP [14]) [µM]	Activity (LNCaP [2])	Activity (LNCaP [4])	Activity (LNCaP [6])	Activity (LNCaP [7])	inhibition (Rattus norvegicus [8])	Activity (LNCaP [9])	Activity (LNCaP [11])	Activity (LNCaP [13])	Activity (LNCaP [15])	Activity (LNCaP [16])	Activity (PC-3 [17])	Activity (LNCaP [18])	Activity (LNCaP [19])	inhibition (Rattus norvegicus [20])
C#CCN1C/C(=C\I)OC(=O)[C@@H]1c1ccccc1	20	21	25	26	21	23														
C#CCN1C/C(=C\Br)OC(=O)[C@@H]1Cc1ccccc1	32	57	39	41	33	26														
O=C1O/C(=C/Br)CC[C@H]1c1cccc2ccccc12																				Active
C#CCN1CC(=O)O/C(=C/Br)C1	28	10	7	25	13	29														

Continued, in another order:

IC50 (LNCaP [1]) [µM]	IC50 (PC-3 [3]) [µM]	IC50 (PC-3 [5]) [µM]	IC50 (LNCaP [10]) [µM]	IC50 (PC-3 [12]) [µM]	IC50 (LNCaP [14]) [µM]	Compound	Activity (LNCaP [2])	Activity (LNCaP [4])	Activity (LNCaP [6])	Activity (LNCaP [7])	inhibition (Rattus norvegicus [8])	Activity (LNCaP [9])	Activity (LNCaP [11])	Activity (LNCaP [13])	Activity (LNCaP [15])	Activity (LNCaP [16])	Activity (PC-3 [17])	Activity (LNCaP [18])	Activity (LNCaP [19])	inhibition (Rattus norvegicus [20])
4	10	6	31	27	5	O=C1O/C(=C/Br)CCC1c1ccccc1 (racemic)	inactive	inactive	inactive	Active	Dose-dependent effect	Active	Active	Active	Active					
9	26	14	13	34	5	O=C1O/C(=C/Br)CCC1c1cccc2ccccc12 (racemic) [BROMOENOL LACTONE]	inactive	inactive	inactive	Active	Dose-dependent effect	Active	Active	Active	Active	tde	tde			
3	6	3	6	8	6	C#CCN1C/C(=C\Br)OC(=O)[C@H]1c1ccccc1				Active		Active	Active	Active	Active			Active	Active	inactive
5	23	14	10	19	5	O=C1CCC/C(=C\Br)O1														
3	13	5	8	15	3	C#CCN1C/C(=C\Br)OC(=O)[C@@H]1c1ccccc1				Active		Active	Active	Active	Active					Active
3	1	4	3	4	4	O=C1O/C(=C/Br)CN(Cc2ccccc2)[C@H]1c1ccccc1														
7	15	16	9	32	5	O=C1CCC/C(=C\I)O1														
